M5 antag: human M5 muscarinic receptor antagonists, primary screen, CHO cells, Fluo-8 calcium fluorescence; actives 0.59% (n = 360,000); inhibition, % at 3 µM; AID 624040, 2012; CHO-hM5 cells, ACh EC80;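 active means inhibition above a per-plate cutoff, the mean of that plate's test compounds plus 3 SD, cut at about 27% in these data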;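 further: 0% = acetylcholine EC80 with DMSO and 100% = DMSO without agonist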
M5 PAM: human M5 muscarinic receptor positive allosteric modulators, primary screen, CHO-K1 cells, Fluo-8 calcium fluorescence; Muscarinic acetylcholine receptor M5 (Homo sapiens), P08912; CHO-K1 hM5, ACh EC20 PAM; 0% = ACh EC20, 100% = ACh EC100; activation, % at 3 µM; actives 0.3% (n = 360,000); AID 624038, 2012;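 active means activation above the run cutoff, the mean activation of all test compounds plus 3 SD, cut at about 18% in these data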
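Probe or stimulus: acetylcholine, EC20 level; Assay system: human M5 receptor in CHO-K1 cells; Schedule: compound preincubation 140 s before EC20 acetylcholine addition; Technique: intracellular calcium via Fluo-8 fluorescence; Dosing: single-point, 3 µM nominal; Read-out basis: percent activation from peak-over-basal fluorescence ratio, scaled EC20-to-EC100 acetylcholine; Repeats: one well per compound, no replicates.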
M5 ag: human M5 muscarinic receptor agonists, primary screen, CHO-K1 cells, Fluo-8 calcium fluorescence; CHO-K1 hM5 cells; 0% DMSO wells, 100% maximal acetylcholine response; activation, % at 3 µM; Muscarinic acetylcholine receptor M5 (Homo sapiens), P08912; actives 0.19% (n = 360,000);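 active means activation above the run's mean over test compounds plus 3 SD, cut at about 23% in these data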;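 further: signal is peak over basal fluorescence ratio across the kinetic read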
CHRM4 PAM: human M4 muscarinic receptor positive allosteric modulators, primary screen, CHO-K1 cells, Fluo-8 calcium fluorescence; actives 0.4% (n = 360,000); AID 624126, 2012; CHO-K1 hM4/Gqi5, ACh EC20; 0% = ACh EC20, 100% = maximal ACh; activation, % at 3 µM;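 active means activation above its plate's cutoff, the mean activation of sample wells plus 3 SD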
Target sequence (P08173 whole entry, looked up): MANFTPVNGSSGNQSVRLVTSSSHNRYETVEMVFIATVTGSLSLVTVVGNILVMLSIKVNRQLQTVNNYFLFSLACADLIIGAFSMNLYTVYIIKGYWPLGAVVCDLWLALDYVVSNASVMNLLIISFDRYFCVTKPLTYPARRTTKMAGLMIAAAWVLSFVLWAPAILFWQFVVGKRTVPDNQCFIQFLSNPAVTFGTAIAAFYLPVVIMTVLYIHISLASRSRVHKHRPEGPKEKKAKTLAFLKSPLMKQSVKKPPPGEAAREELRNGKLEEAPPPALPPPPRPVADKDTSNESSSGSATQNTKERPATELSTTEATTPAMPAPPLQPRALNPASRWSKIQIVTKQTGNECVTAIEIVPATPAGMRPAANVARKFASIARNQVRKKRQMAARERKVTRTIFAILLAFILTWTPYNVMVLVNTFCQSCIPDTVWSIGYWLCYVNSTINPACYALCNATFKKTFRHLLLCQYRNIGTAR
M4 ag: human M4 muscarinic receptor agonists, primary screen, CHO-K1 cells, Fluo-8 calcium fluorescence; Muscarinic acetylcholine receptor M4 (Homo sapiens), P08173; CHO-K1 hM4/Gqi5; vehicle 0%, full acetylcholine response 100%; activation, % at 3 µM; actives 0.14% (n = 360,000);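 active means activation above the run mean over all test wells plus 3 SD, cut at about 32% in these data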;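 further: peak over basal fluorescence ratio per well then scaled between controls; 0% = DMSO wells and 100% = acetylcholine at EC100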
M4 antag: human M4 muscarinic receptor antagonists, primary screen, CHO cells, Fluo-8 calcium fluorescence. inhibition, % at 3 µM. actives 0.73% (n = 360,000). CHO-hM4 cells, ACh EC80. Muscarinic acetylcholine receptor M4 (Homo sapiens), P08173;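 active means inhibition above its plate's cutoff, the mean inhibition of sample wells plus 3 SD, cut at about 27% in these data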;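 further: 0% = acetylcholine EC80 with DMSO and 100% = DMSO without agonist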
Active calls of the source: *; ! = not active in a repeat. Compounds with a hit are over-represented: about 1.8% of the library has one in this group of screens.

SMILES | M5 antag | M5 PAM | M5 ag | CHRM4 PAM | M4 ag | M4 antag
O=C(Oc1cccc(C(=S)N2CCOCC2)c1)c1ccc([N+](=O)[O-])cc1 | 13 | -2 | 0 | 1 | 3 | -4
OC(Cc1cccnc1)c1ccccc1 (stereo unspecified) | 16 | -10 | 1 | 5 | 0 | -2
CCC(C(=O)Nc1ccc(C(=O)N2CCCC2)cc1)c1ccccc1 (stereo unspecified) | 17 | -16 | 23 | -8 | 13 | 6
O=NN(CCc1ccncc1)c1ccc(OCc2ccccc2)cc1 | 34* | -25 | -5 | -11 | 13 | 12
c1ccc(C(c2ccccc2)c2noc(CN3CCN(CC4CC4)CC3)n2)cc1 | 24 | -33 | -18 | -24 | 1 | 31*
O=C(CSCc1ccc(C(=O)O)cc1)Nc1ccc2ccccc2c1 | 2 | -5 | 3 | 13 | 1 | 34*
COc1ccc(-n2nnnc2C(c2cccc3ccccc23)N2CCN(C/C=C/c3ccccc3)CC2)cc1 (stereo unspecified) | 10 | -17 | -3 | -10 | 2 | 9
C=CCc1c(C)nc(-c2ccccc2)nc1N/N=C(\C)c1ccccc1 | 9 | -6 | -4 | -9 | -1 | 35*
c1ccc(OCc2ccc(CCCN3CCOCC3)cc2)cc1 | 22 | -10 | -5 | -17 | 4 | 22
COc1cc(NC(=O)C2=C(N3CCOCC3)/C(=C\c3ccc(N(C)C)cc3)CCC2)cc(OC)c1OC | -7 | 11 | 1 | 21* | 1 | 3
Cc1noc(C)c1S(=O)(=O)Nc1ccc(C(=O)N2CCN(c3cccc(Cl)c3)CC2)cc1 | 27* | -21 | 7 | -6 | 35* | 6
CC(C)NC(=O)OCc1c(COC(=O)NC(C)C)c([N+](=O)[O-])n2c1CCC2 | -7 | -6 | 4 | 2 | 1 | -5
CCc1c(N)nc(N)nc1Nc1ccc(C)c(C)c1 | 4 | -12 | 2 | 7 | 4 | -17
COC(=O)[C@@]12C[C@@H](CC(=O)N3CCN(C(=O)C4CC4)CC3)C(=O)N(Cc3ccccc3)C1=CCC(C)(C)C2 | 2 | -4 | 1 | -1 | 2 | -6
O=C(CN1C(=O)c2ccccc2S1(=O)=O)NCc1ccccc1 | 4 | 4 | -3 | 2 | 1 | -3
O=C(NCc1ccco1)c1cccc(NS(=O)(=O)c2cccc(F)c2)c1 | 3 | -3 | 0 | -9 | 0 | -5
Cc1ccc(CC2C(=O)N(CC(=O)O)C(=O)C2C)cc1 (stereo unspecified) | 3 | -1 | 1 | 15 | 1 | 29*
O=Cc1cc(Br)c(OC(=O)N2CCOCC2)c(Br)c1 | 2 | -1 | -3 | 1 | 2 | 5
Nc1ncnc2c1ncn2[C@@H]1O[C@H](CNCc2ccccc2OC2OC(CO)C(O)C(O)C2O)[C@@H](O)[C@H]1O (stereo partly specified) | 0 | -3 | 0 | 3 | 0 | 1
O=S(=O)(c1ccc(NC(=S)NC23CC4CC(CC(C4)C2)C3)cc1)N1CCCCC1 | 2 | -3 | 0 | 8 | 2 | -15
CN(CC(=O)NCc1ccccc1Cl)S(=O)(=O)c1ccc2c(c1)n(C)c(=O)c(=O)n2C | -10 | 1 | -5 | -6 | 0 | 9
CCc1noc(C)c1C(=O)Nc1sc(C(=O)N(C)C)c(C)c1C#N | 4 | -4 | -1 | 8 | 2 | -4
COc1cc2c(c3ccccc13)CCCC2=O | -1 | 14 | -4 | 5 | -1 | -10
Cc1cccc(N2C(=O)N3[C@H](c4ccc(Cl)cc4)[C@@H]4C(=O)N(C5CCCCC5)C(=O)[C@@H]4[C@]3(Cc3ccc(Cl)cc3)C2=O)c1 | -13 | 19* | 7 | 6 | 2 | -15
Cc1cccc(NC2CCCCC2NS(=O)(=O)c2ccccc2)c1 (stereo unspecified) | 20 | -8 | -3 | -3 | -1 | 2
SMILES | M5 antag | M5 PAM | M5 ag | CHRM4 PAM | M4 ag | M4 antag
CC1CCN(C(=O)c2[nH]cnc2C(=O)N[C@@H](C)c2ccccc2)CC1 | -6 | -6 | 7 | 0 | 3 | -7
C[N+]1(CC#CC(O)(c2ccccc2)c2ccccc2)CCCC1 | 99* | -18 | -8 | -18 | 0 | 99*
O=C(CN1CCCC1)NCc1ccccc1 | -3 | 5 | -1 | -3 | 1 | 5
Cc1ccc(CNC(=O)[C@H]2O[C@@H](n3cnc4c(N)ncnc43)[C@H](O)[C@@H]2O)o1 | 13 | 0 | 2 | -1 | 1 | -9
CC(NC(=O)c1ccc(NC2=NC3CS(=O)(=O)CC3S2)cc1)c1ccccc1 (stereo unspecified) | 13 | -18 | -1 | -18 | 0 | 94*
CCOC(=O)c1[nH]c2ccc(OC)cc2c1C | 32* | -3 | 1 | 20 | 3 | 1
CCOc1ccc(N2CC(C(=O)N3CCN(c4ccccn4)CC3)CC2=O)cc1 (stereo unspecified) | 8 | -1 | 2 | 5 | 2 | -2
CC(C)c1ccc(-c2nnc(SCC(=O)NC3CC3)n2C)cc1 | 14 | 30* | 2 | -4 | 1 | 10
COc1ccc(C(=O)O/N=C2\CCS(=O)(=O)c3sccc32)cc1 | 36* | -20 | -4 | -8 | 4 | -1
CC(=O)c1ccc(S(=O)c2ccccc2)cc1 (stereo unspecified) | 0 | 2 | -5 | 34* | 2 | -3
O=C(OCC(=O)N1CCCC1=O)c1cccc(S(=O)(=O)N2CCOCC2)c1 | -2 | 32* | 6 | 9 | 1 | -6
Cc1c(C(=O)NCc2ccc3c(c2)OCO3)oc2ccc(S(=O)(=O)N3CCCCC3)cc12 | 15 | -19 | 4 | -27 | 15 | 27*
Cc1ccc(Nc2nc3ccccc3nc2Nc2c(C)n(C)n(-c3ccccc3)c2=O)cc1 | -11 | 23* | 3 | 12 | 1 | -5
Cc1csc(NC(=O)CSc2nnc(Cn3c(=O)sc4ccccc43)n2-c2ccccc2)n1 | 6 | -6 | 3 | 29* | 4 | -5
CC(=O)Nc1nc(-c2cccc3ccccc23)cs1 | -17 | 15 | -5 | -6 | -1 | -10
COc1ccccc1OCC(O)CN1CCN(CC(=O)Nc2c(C)cccc2C)CC1 (stereo unspecified) | -2 | 5 | 1 | -2 | 2 | 28*!
